High-throughput results (PubChem BioAssay)
E-selectin induc = E-selectin induction in HUVECs, primary screen, imaging, HUVEC, immunofluorescence imaging, single point. 260,000 compounds, 0.37% hits. activation, % at 7.58 µM. normalized: neutral wells 0, TNF-alpha wells 100;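 active = mean E-selectin-positive cell signal at least 10% of the positive control, reached in at least 60% of replicates, without over 20% cell loss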
Target sequence (P16581 whole entry, looked up): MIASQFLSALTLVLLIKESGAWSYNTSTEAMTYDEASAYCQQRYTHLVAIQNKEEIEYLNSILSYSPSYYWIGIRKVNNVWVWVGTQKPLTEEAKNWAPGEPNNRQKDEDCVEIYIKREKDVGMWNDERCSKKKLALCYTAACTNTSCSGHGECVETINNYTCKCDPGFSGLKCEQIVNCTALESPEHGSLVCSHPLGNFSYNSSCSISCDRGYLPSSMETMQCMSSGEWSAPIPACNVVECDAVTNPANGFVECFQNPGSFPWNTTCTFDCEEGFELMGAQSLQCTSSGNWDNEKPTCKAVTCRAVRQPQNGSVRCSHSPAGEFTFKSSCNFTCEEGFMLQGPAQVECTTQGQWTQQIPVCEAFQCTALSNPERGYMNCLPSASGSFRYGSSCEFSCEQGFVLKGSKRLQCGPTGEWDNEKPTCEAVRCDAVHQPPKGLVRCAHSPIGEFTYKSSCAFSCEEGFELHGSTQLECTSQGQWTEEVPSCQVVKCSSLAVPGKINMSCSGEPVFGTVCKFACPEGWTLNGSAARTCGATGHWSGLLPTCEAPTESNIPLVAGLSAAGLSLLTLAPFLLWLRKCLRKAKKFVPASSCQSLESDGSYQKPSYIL
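material = human umbilical vein endothelial cells (HUVEC), E-selectin induction | quantity = 3,000 cells/well | medium = EGM-2 growth medium on 0.1% gelatin-coated wells | technique = immunofluorescence imaging | read-out basis = % PE-positive cells | control set = TNF-alpha positive control, DMSO neutral control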
DENV2 CPE = inhibitors of DENV2 cytopathic effect, primary screen, cell-based, plate reader, single concentration; DENV2-infected cells, cytopathic effect rescue; 350,000 compounds, 1.7% hits; AID 651640, 2012; CPE inhibition, % at 9.99 µM; in the data active = CPE inhibition above about 20%, passing the limit was not always enough; tested in BHK-21 cells;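 note: 0% = median of neutral control wells and 100% = median of positive control wells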
Ecoli rRNA inh = reduced GFP signal of wild-type E. coli, primary screen, bacterial rRNA inhibitor project, GFP/RFP fluorescence, OD600, single point; 350,000 compounds, 1.6% hits; E. coli WT GFP vs humanized-ribosome RFP mutants, 24 h; stronger effect = lower value; DMSO median 0, no signal -100; GFP signal change (wild-type ribosome), % (concentration not given with the values); AID 720706, 2013;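 active = significant combined selectivity score with lowered wild-type GFP, culture density cut under 30%, mutant RFP and density less affected; inactive = any of these conditions unmet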
Cneo AK release = Cryptococcus neoformans cell lysis inducers, primary screen, AK release luminescence, single concentration. C. neoformans lysis, adenylate kinase release luminescence, 4 h; normalised: neutral wells 0, clomiphene wells 100. lysis activity, % at 15 µM. 360,000 compounds, 0.2% hits. AID 651654, 2012;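 active = mean lysis activity across replicates of at least 80%, whatever share of replicates individually reach that level; inactive = mean lysis activity below 80%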
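Schedule: static 4 h at 37 °C with compound, 1 h detection; system: C. neoformans cells; benchmarks: Clomiphene as positive control; buffer or medium: fresh YPD medium; measure: luminescence rise reflecting yeast cell lysis; measured by: luminescent adenylate kinase detection reagent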
miR-122 sensor = miR-122 Renilla sensor signal increase in Huh7, primary screen, miR-122 inhibitor project, cell-based, single point, plate reader | 340,000 compounds, 0.3% hits | AID 602342, 2012 | activation (reporter increase), % at 12.5 µM | Huh7 miR-122 Renilla luciferase sensor, 48 h; neutral wells = 0, positive control = 100;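 active = mean replicate activation score at least 90 and every replicate individually at or above 90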;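 note: higher luciferase means less miR-122 activity so hits act as miR-122 inhibitors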
* marks the source's active call; other numbers are inactive results; ? = inconclusive; nt = no result given; [ ] = dose if it differs, or a comment. Rows were chosen to be rich in hits. Some 3.1% of all compounds tested hit in one or more screens of this group.

SMILES	E-selectin induc	DENV2 CPE	Ecoli rRNA inh	Cneo AK release	miR-122 sensor
CC(C)Oc1cccc(C(=O)C2CCCN(C(=O)c3cc(C(F)(F)F)[nH]n3)C2)c1 (centres undefined)	nt	2	-29*	-1	0
C[C@H](CO)N1C[C@H](C)[C@@H](CN(C)Cc2ccc(Cl)c(Cl)c2)Oc2c(NC(=O)NC3CCCCC3)cccc2C1=O	-1	?	0	5	35[16.7 µM]
CO[C@@H]1CN(C)C(=O)c2cc(NS(=O)(=O)c3ccc(C)cc3)ccc2OC[C@@H](C)NC[C@@H]1C	0	10	1	-1	36[16.7 µM]
CC(C)NC(=O)N(C)C[C@H]1OCc2cn(nn2)CCCC(=O)N([C@@H](C)CO)C[C@@H]1C	0	32*	0	-1	-4[16.7 µM]
C[C@@H]1CN([C@@H](C)CO)C(=O)c2cc(NC(=O)Nc3ccc(F)cc3)ccc2O[C@@H](C)CCCCO[C@@H]1CN(C)C(=O)C1CCCCC1	0	-2	0	-3	15[16.7 µM]
COc1ccc(NC(=O)C2CC3C=CC2C3)c([N+](=O)[O-])c1 (centres undefined)	1	7	-22*	nt	nt
COc1cccc(CC(=O)Nc2ccc(N3CCOCC3)c(S(=O)(=O)Nc3ccccc3OC)c2)c1	0	-7	-13	-1	129*
COc1ccccc1CCN1CCCC(CN(C)C(=O)c2ccc3nc[nH]c3c2)C1 (centres undefined)	nt	-5	5	2	-1
CCC(=O)N1CCC2(CC1)CN(S(=O)(=O)c1ccccc1)[C@@H](CO)c1[nH]c3cc(OC)ccc3c12	0	28*	2	nt	nt
CCCCNc1c(-c2ccc(-c3ccc(C(C)=O)cc3)c(OC)c2)nc2cc(C)ccn12	0	61*	-6	0	4
C[C@@H]1CN([C@@H](C)CO)C(=O)c2cccc(NC(=O)Nc3ccc4c(c3)OCO4)c2O[C@@H]1CN(C)S(=O)(=O)c1ccc(Cl)cc1	0	6	1	-4	-1[16.7 µM]
CC(C)CC#Cc1ccc([C@@H]2[C@H](CO)N3C(=O)CN(S(C)(=O)=O)C[C@@H]23)cc1	nt	nt	-2	nt	nt
O=C1OC(c2ccc3ccccc3c2O)(c2ccc3ccccc3c2O)c2ccccc21	1	8	-41*	-1	14
Cc1nc(C(F)(F)F)ccc1C(=O)N1CCC1(C)C(=O)NS(C)(=O)=O (centres undefined)	nt	-2	12	-2	-5
C[C@H]1CN([C@@H](C)CO)C(=O)c2cc(NC(=O)CCC(F)(F)F)ccc2O[C@H]1CN(C)S(C)(=O)=O	20	13	2	-8	10[16.7 µM]
COC/C=C/C1=CC2=CC(=O)C(C)(OC(=O)c3cnc4ccccc4n3)C(=O)C2=CN1CCOC (centres undefined)	0	-3	10	0	nt
O=C(NCC[C@H]1CC[C@H](NS(=O)(=O)c2ccc(Oc3ccccc3)cc2)[C@@H](CO)O1)C1CC1	1	85*	-3	-3	nt
COc1ccc(S(=O)(=O)N(C)C[C@H]2Oc3ccc(NC(=O)c4ccncc4)cc3C(=O)N([C@@H](C)CO)C[C@H]2C)cc1	22	-6	4	2	2[16.7 µM]
CN(C)CC1CC/C(=C\c2ccc(O)cc2)C1=O (centres undefined)	0	1	-31*	nt	nt
CCCc1nnc(NC(=S)Nc2ccccc2)s1	nt	7	18	nt	nt
C[C@@H]1CN([C@H](C)CO)C(=O)c2cc(NC(=O)Nc3cccc4ccccc34)ccc2O[C@@H](C)CCCCO[C@@H]1CN(C)S(=O)(=O)c1ccc(F)cc1	0	-2	4	2	7[16.7 µM]
O=C(CN1CCOCC1)N[C@@H]1CC[C@@H](CCNS(=O)(=O)c2ccccc2F)O[C@H]1CO	-1	12	0	-2	-6[16.7 µM]
CC(C)SCc1cc(N2CCCC2)nc(-c2ccccc2)n1	-1	26*	-3	nt	nt
COc1cc(/C=C2\SC(=S)N(C(C(=O)O)c3ccccc3)C2=O)ccc1O (centres undefined)	nt	8	-36	-6	0
CNC[C@@H]1OCCCC[C@H](C)Oc2ccc(NC(=O)Nc3ccc4c(c3)OCO4)cc2C(=O)N([C@H](C)CO)C[C@H]1C	0	nt	7	nt	0[16.7 µM]
SMILES	E-selectin induc	DENV2 CPE	Ecoli rRNA inh	Cneo AK release	miR-122 sensor
C[C@H]1CN(C)C(=O)Cc2cc(N(C)C)ccc2O[C@@H]1CN(C)C	nt	nt	0	nt	nt
COc1ccc(S(=O)(=O)N(C)C[C@H]2Oc3c(NC(=O)Nc4ccc5c(c4)OCO5)cccc3C(=O)N([C@H](C)CO)C[C@H]2C)cc1	3	15	-2	-2	-2[16.7 µM]
C[C@@H]1CN([C@H](C)CO)C(=O)c2cc(NS(=O)(=O)c3ccc(Cl)cc3)ccc2O[C@@H]1CN(C)Cc1ccccc1	nt	42*	-4	1	-1[16.7 µM]
C[C@@H]1CCCCO[C@@H](CN(C)C(=O)CCCN(C)C)[C@H](C)CN([C@@H](C)CO)C(=O)c2cc(NS(=O)(=O)c3cccs3)ccc2O1	0	nt	-2	-2	7[16.7 µM]
COc1ccc(S(=O)(=O)NCCSC(C)(C)C)c(Cl)c1Cl	nt	nt	nt	-2	253*
COc1ccc(-c2noc(CSc3nnc(-c4ccccc4)n3C)n2)cc1	nt	1	-22*	0	-6
C[C@H](CO)N1C[C@H](C)[C@@H](CN(C)Cc2ccc(C(=O)O)cc2)Oc2ccc(NC(=O)Nc3ccc(F)cc3)cc2CC1=O	38*	-1	0	-2	-1[16.7 µM]
COc1ccccc1-c1ccc(SCc2cccc(F)c2)nn1	22	nt	-30*	nt	nt
CCCNC(=O)N1CC2(CCN(CC3CC3)CC2)c2c([nH]c3cc(OC)ccc23)[C@@H]1CO	0	24*	5	nt	nt
COc1ccc(S(=O)(=O)N(C)C[C@@H]2Oc3c(NC(=O)Nc4ccc5c(c4)OCO5)cccc3C(=O)N([C@@H](C)CO)C[C@@H]2C)cc1	5	27*	-5	-10	-8[16.7 µM]
O=C(C[C@@H]1CC[C@H]2[C@@H](COC[C@@H](O)CN2S(=O)(=O)c2ccccc2)O1)NCCN1CCCC1	0	?	7	nt	nt
CC1=C(C(=O)OC(C)C)C(c2ccc(N(C)C)cc2)C2=C(CC(C)(C)CC2=O)N1 (centres undefined)	nt	nt	nt	1	150*
CN(C)CC(=O)NC[C@H]1N[C@@H](CO)[C@H]1c1ccc(-c2cccc(C#N)c2)cc1	0	25*	2	44	0[16.7 µM]
[N-]=[N+]=NC[C@H](Cc1ccccc1)N1CC[C@@H](OCc2ccccc2)CCC1=O	0	0	-25*	3	-26
CNC[C@H]1Oc2ncc(Br)cc2C(=O)N([C@@H](C)CO)C[C@@H]1C	0	nt	3	nt	-6[16.7 µM]
COc1ccccc1NC(=O)Nc1ccc2c(c1)C(=O)N(C)C[C@@H](OC)[C@H](C)CN(C)[C@@H](C)CO2	0	6	0	42	nt
CC(C)C#Cc1ccc([C@@H]2[C@@H](CO)N3CCCCN(CC4CC4)C[C@H]23)cc1	0	-8	3	6	-27[16.7 µM]
CN(C)N1C(N)=C(C#N)C(c2ccccc2)C2=C1CC(C)(C)CC2=O (centres undefined)	0	46*	17	nt	nt
Cc1cccc(-c2ccc([C@H]3[C@H]4CN(S(=O)(=O)c5cccc(C)c5)CCCCN4[C@H]3CO)cc2)c1	0	29*	0	1	1[16.7 µM]
CCN(CC)S(=O)(=O)c1ccc(C)c(NC(=O)COc2ccc(Cl)cc2Br)c1	nt	-3	-8	3	nt
O=S(=O)(c1cccc(F)c1)N1CC[C@@H]2[C@H](CO)Nc3ccc(C#Cc4ccccc4F)cc3[C@@H]21	0	24*	-16	9	8[16.7 µM]
C/C(=N\Nc1ccccn1)c1ccc(S(=O)(=O)NCc2ccco2)cc1	nt	nt	nt	nt	110*
